{
  "source": "ChEMBL document CHEMBL4732114",
  "about": "“Design and structural optimization of novel 2H-benzo[h]chromene derivatives that target AcrB and reverse bacterial multidrug resistance” (Eur J Med Chem, 2021)",
  "key": {"Escherichia coli": {"tested_on": "Escherichia coli", "experiment": "Antibacterial activity against multidrug-resistant Escherichia coli BW25113 harboring AcrB deletion mutant by two-fold broth dilution method", "type": "functional", "method_in_brief": "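Two-fold broth dilution MIC against an isogenic BW25113 strain with AcrB deleted, run alongside the AcrB-expressing parent. The test was done to define sub-inhibitory levels for later checkerboard work.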"}, "[1]": {"target": "T1, Multidrug efflux pump subunit AcrB (Escherichia coli (strain K12)) (UniProt P31224)", "T1 sequence (whole entry)": "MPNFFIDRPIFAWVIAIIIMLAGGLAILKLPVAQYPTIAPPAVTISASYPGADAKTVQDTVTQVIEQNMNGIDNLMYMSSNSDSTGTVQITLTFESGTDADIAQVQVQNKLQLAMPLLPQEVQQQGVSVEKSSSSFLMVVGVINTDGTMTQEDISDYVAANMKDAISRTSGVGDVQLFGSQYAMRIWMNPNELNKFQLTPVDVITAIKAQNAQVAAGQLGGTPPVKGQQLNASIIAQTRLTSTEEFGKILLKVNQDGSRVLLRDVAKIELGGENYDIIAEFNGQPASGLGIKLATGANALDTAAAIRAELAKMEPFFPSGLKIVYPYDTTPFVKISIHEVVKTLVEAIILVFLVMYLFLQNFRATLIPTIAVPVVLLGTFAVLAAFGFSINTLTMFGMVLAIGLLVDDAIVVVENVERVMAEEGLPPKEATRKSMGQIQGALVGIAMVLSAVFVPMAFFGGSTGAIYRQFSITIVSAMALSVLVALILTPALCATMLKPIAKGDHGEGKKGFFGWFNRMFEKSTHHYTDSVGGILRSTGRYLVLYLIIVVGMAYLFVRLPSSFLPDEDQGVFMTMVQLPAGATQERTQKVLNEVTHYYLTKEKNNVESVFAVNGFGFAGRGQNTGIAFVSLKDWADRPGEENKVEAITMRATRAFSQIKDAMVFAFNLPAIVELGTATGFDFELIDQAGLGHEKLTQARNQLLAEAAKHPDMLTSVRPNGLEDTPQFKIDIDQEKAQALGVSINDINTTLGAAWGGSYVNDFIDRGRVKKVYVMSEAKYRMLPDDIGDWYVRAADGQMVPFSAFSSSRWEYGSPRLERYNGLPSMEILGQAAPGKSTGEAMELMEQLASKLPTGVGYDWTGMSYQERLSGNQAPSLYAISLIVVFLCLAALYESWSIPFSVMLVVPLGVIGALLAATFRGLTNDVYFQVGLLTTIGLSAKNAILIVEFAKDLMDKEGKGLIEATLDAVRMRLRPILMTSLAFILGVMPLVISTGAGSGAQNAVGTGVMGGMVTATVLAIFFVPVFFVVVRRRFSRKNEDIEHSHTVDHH", "experiment": "Inhibition of AcrB in multidrug-resistant Escherichia coli BW25113 assessed as potentiation of erythromycin-induced antibacterial activity by measuring erythromycin MIC at 8 ug/ml by checkerboard titration method (reference value: 64 ug/ml)", "conditions": "dose 8.0 µg/ml"}, "[2]": {"experiment": "Toxicity in multidrug-resistant Escherichia coli BW25113 assessed as growth inhibition by two-fold broth dilution method"}, "[3]": {"experiment": "Toxicity in multidrug-resistant Escherichia coli BW25113 harboring AcrB deletion mutant assessed as growth inhibition by two-fold broth dilution method"}, "[4]": {"target": "T1, Multidrug efflux pump subunit AcrB (Escherichia coli (strain K12))", "experiment": "Inhibition of AcrB in multidrug-resistant Escherichia coli BW25113 assessed as potentiation of chloramphenicol-induced antibacterial activity by measuring chloramphenicol MIC at 8 ug/ml by checkerboard titration method (reference value: 8 ug/ml)", "conditions": "dose 8.0 µg/ml"}, "[5]": {"target": "T1, Multidrug efflux pump subunit AcrB (Escherichia coli (strain K12))", "experiment": "Inhibition of AcrB in multidrug-resistant Escherichia coli BW25113 assessed as potentiation of chloramphenicol-induced antibacterial activity by measuring chloramphenicol MIC at 16 ug/ml by checkerboard titration method (reference value: 8 ug/ml)", "conditions": "dose 16.0 µg/ml"}, "[6]": {"target": "T1, Multidrug efflux pump subunit AcrB (Escherichia coli (strain K12))", "experiment": "Inhibition of AcrB in multidrug-resistant Escherichia coli BW25113 assessed as potentiation of chloramphenicol-induced antibacterial activity by measuring chloramphenicol MIC at 32 ug/ml by checkerboard titration method (reference value: 8 ug/ml)", "conditions": "dose 32.0 µg/ml"}, "[7]": {"target": "T1, Multidrug efflux pump subunit AcrB (Escherichia coli (strain K12))", "experiment": "Inhibition of AcrB in multidrug-resistant Escherichia coli BW25113 assessed as potentiation of erythromycin-induced antibacterial activity by measuring erythromycin MIC at 16 ug/ml by checkerboard titration method (reference value: 64 ug/ml)", "conditions": "dose 16.0 µg/ml"}, "[8]": {"target": "T1, Multidrug efflux pump subunit AcrB (Escherichia coli (strain K12))", "experiment": "Inhibition of AcrB in multidrug-resistant Escherichia coli BW25113 assessed as potentiation of erythromycin-induced antibacterial activity by measuring erythromycin MIC at 32 ug/ml by checkerboard titration method (reference value: 64 ug/ml)", "conditions": "dose 32.0 µg/ml"}, "[9]": {"target": "T1, Multidrug efflux pump subunit AcrB (Escherichia coli (strain K12))", "experiment": "Inhibition of AcrB in multidrug-resistant Escherichia coli BW25113 assessed as potentiation of tetraphenylphosphonium-induced antibacterial activity by measuring tetraphenylphosphonium MIC at 8 ug/ml by checkerboard titration method (reference value: 1024 ug/ml)", "conditions": "dose 8.0 µg/ml"}, "[10]": {"target": "T1, Multidrug efflux pump subunit AcrB (Escherichia coli (strain K12))", "experiment": "Inhibition of AcrB in multidrug-resistant Escherichia coli BW25113 assessed as potentiation of tetraphenylphosphonium-induced antibacterial activity by measuring tetraphenylphosphonium MIC at 16 ug/ml by checkerboard titration method (reference value: 1024 ug/ml)", "conditions": "dose 16.0 µg/ml"}, "[11]": {"target": "T1, Multidrug efflux pump subunit AcrB (Escherichia coli (strain K12))", "experiment": "Inhibition of AcrB in multidrug-resistant Escherichia coli BW25113 assessed as potentiation of tetraphenylphosphonium-induced antibacterial activity by measuring tetraphenylphosphonium MIC at 32 ug/ml by checkerboard titration method (reference value: 1024 ug/ml)", "conditions": "dose 32.0 µg/ml"}, "[12]": {"target": "T1, Multidrug efflux pump subunit AcrB (Escherichia coli (strain K12))", "experiment": "Inhibition of AcrB in multidrug-resistant Escherichia coli BW25113 assessed as potentiation of levofloxacin-induced antibacterial activity by measuring levofloxacin MIC at 8 ug/ml by checkerboard titration method (reference value: 0.06 ug/ml)", "conditions": "dose 8.0 µg/ml"}, "[13]": {"target": "T1, Multidrug efflux pump subunit AcrB (Escherichia coli (strain K12))", "experiment": "Inhibition of AcrB in multidrug-resistant Escherichia coli BW25113 assessed as potentiation of levofloxacin-induced antibacterial activity by measuring levofloxacin MIC at 16 ug/ml by checkerboard titration method (reference value: 0.06 ug/ml)", "conditions": "dose 16.0 µg/ml"}, "[14]": {"target": "T1, Multidrug efflux pump subunit AcrB (Escherichia coli (strain K12))", "experiment": "Inhibition of AcrB in multidrug-resistant Escherichia coli BW25113 assessed as potentiation of levofloxacin-induced antibacterial activity by measuring levofloxacin MIC at 32 ug/ml by checkerboard titration method (reference value: 0.06 ug/ml)", "conditions": "dose 32.0 µg/ml"}, "[15]": {"target": "T1, Multidrug efflux pump subunit AcrB (Escherichia coli (strain K12))", "experiment": "Inhibition of AcrB in Escherichia coli BW25113 assessed as reduction in glucose-induced nile red efflux at 50 uM preincubated for 15 mins followed by nile red addition and incubated for 3 hrs in shaker in presence of CCCP by fluorimetric analysis", "conditions": "time 3.25 hrs", "method_in_brief": "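Wild-type and AcrB-deleted cells were preloaded with Nile Red, with or without compound. Fluorescence was recorded, and efflux was triggered at 100 s with 0.2% glucose. Traces were compared with the deletion-strain level. Triplicate experiments used different cell batches.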"}, "Cell membrane [16]": {"tested_on": "Cell membrane", "experiment": "Induction of outer membrane permeabilization in wild type Escherichia coli BW25113 assessed as increase in nitrocefin hydrolysis at 128 ug/ml in presence of CCCP by spectroscopic analysis", "conditions": "dose 128 µg/ml", "method_in_brief": "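Intact E. coli were treated with 10 μM CCCP to block nitrocefin efflux, then given compound, nothing, or polymyxin B as permeabilizer control. Nitrocefin was added, and hydrolysis by periplasmic β-lactamase was followed as the rise in absorbance at 490 nm. Duplicate experiments were run on different days.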"}, "Cell membrane [17]": {"tested_on": "Cell membrane", "experiment": "Induction of inner membrane permeabilization in wild type Escherichia coli BW25113 assessed as perturbation of proton motive force at 32 ug/ml measured after 10 mins in presence of CCCP and glucose by Di0C2(3) probe based fluorescence assay", "conditions": "escherichia coli bw25113, 10 min, dose 32 µg/ml", "method_in_brief": "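Cell suspensions were left untreated or exposed to 8-128 µg/mL compound for 10 min. DiOC₂(3) was then added and fluorescence followed to a plateau. Cells were re-energized with 0.5% glucose, and the rise in fluorescence was read as membrane-potential build-up. CCCP was added last to dissipate the potential.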"}, "[18]": {"target": "T1, Multidrug efflux pump subunit AcrB (Escherichia coli (strain K12))", "conditions": "Escherichia coli BW25113; dose 8.0 µg/ml"}, "[19]": {"target": "T1, Multidrug efflux pump subunit AcrB (Escherichia coli (strain K12))", "conditions": "Escherichia coli BW25113; dose 16.0 µg/ml"}, "[20]": {"target": "T1, Multidrug efflux pump subunit AcrB (Escherichia coli (strain K12))", "conditions": "Escherichia coli BW25113; dose 32.0 µg/ml"}, "[21]": {"target": "T1, Multidrug efflux pump subunit AcrB (Escherichia coli (strain K12))", "conditions": "Escherichia coli BW25113; dose 64.0 µg/ml"}, "[22]": {"target": "T1, Multidrug efflux pump subunit AcrB (Escherichia coli (strain K12))", "conditions": "Escherichia coli BW25113; dose 128.0 µg/ml"}},
  "note": "Activity calls are given as the source filed them. The rule behind the calls is not given here.",
  "data": [
    {"compound": "O=C(N[C@H](CO)[C@H](O)c1ccc([N+](=O)[O-])cc1)C(Cl)Cl", "note": "[CHLORAMPHENICOL]", "values": [
      {"measurement": "MIC", "setting": "Escherichia coli", "result": 2, "unit": "µg/mL"}
    ]},
    {"compound": "CC[C@H]1OC(=O)[C@H](C)[C@@H](O[C@H]2C[C@@](C)(OC)[C@@H](O)[C@H](C)O2)[C@H](C)[C@@H](O[C@@H]2O[C@H](C)C[C@H](N(C)C)[C@H]2O)[C@](C)(O)C[C@@H](C)C(=O)[C@H](C)[C@@H](O)[C@]1(C)O", "note": "[ERYTHROMYCIN]", "values": [
      {"measurement": "MIC", "setting": "Escherichia coli", "result": 4, "unit": "µg/mL"}
    ]},
    {"compound": "C[C@H]1COc2c(N3CCN(C)CC3)c(F)cc3c(=O)c(C(=O)O)cn1c23.C[C@H]1COc2c(N3CCN(C)CC3)c(F)cc3c(=O)c(C(=O)O)cn1c23.O", "note": "[LEVOFLOXACIN]", "values": [
      {"measurement": "MIC", "setting": "Escherichia coli", "result": 0.04, "unit": "µg/mL"}
    ]},
    {"compound": "CC1(C)CCc2c(-c3nnco3)cc3c(OCc4ccc(F)cc4)cccc3c2O1", "values": [
      {"measurement": "MIC", "setting": "[1]", "result": 64, "unit": "µg/mL"},
      {"measurement": "MIC", "setting": "[2]", "result": 64, "unit": "µg/mL"},
      {"measurement": "MIC", "setting": "[3]", "result": 64, "unit": "µg/mL"},
      {"measurement": "MIC", "setting": "[4]", "result": 8, "unit": "µg/mL"},
      {"measurement": "MIC", "setting": "[5]", "result": 8, "unit": "µg/mL"},
      {"measurement": "MIC", "setting": "[6]", "result": 8, "unit": "µg/mL"},
      {"measurement": "MIC", "setting": "[7]", "result": 64, "unit": "µg/mL"},
      {"measurement": "MIC", "setting": "[8]", "result": 32, "unit": "µg/mL"},
      {"measurement": "MIC", "setting": "[9]", "result": 1020, "unit": "µg/mL"},
      {"measurement": "MIC", "setting": "[10]", "result": 512, "unit": "µg/mL"},
      {"measurement": "MIC", "setting": "[11]", "result": 512, "unit": "µg/mL"},
      {"measurement": "MIC", "setting": "[12]", "result": 0.06, "unit": "µg/mL"},
      {"measurement": "MIC", "setting": "[13]", "result": 0.06, "unit": "µg/mL"},
      {"measurement": "MIC", "setting": "[14]", "result": 0.06, "unit": "µg/mL"},
      {"measurement": "inhibition", "setting": "[15]", "result": "Active"},
      {"measurement": "Activity", "setting": "Cell membrane [16]", "result": "Not Active"},
      {"measurement": "Activity", "setting": "Cell membrane [17]", "result": "Not Active"},
      {"measurement": "MIC", "setting": "[18]", "result": 16, "unit": "µg/mL"},
      {"measurement": "MIC", "setting": "[19]", "result": 16, "unit": "µg/mL"},
      {"measurement": "MIC", "setting": "[20]", "result": 16, "unit": "µg/mL"},
      {"measurement": "MIC", "setting": "[21]", "result": 16, "unit": "µg/mL"},
      {"measurement": "MIC", "setting": "[22]", "result": 16, "unit": "µg/mL"}
    ]}
  ]
}
